Assay results as given in ChEMBL document CHEMBL4196221, “Improved Total Synthesis and Biological Evaluation of Coibamide A Analogues” (J Med Chem, 2018).
Activity calls are given as the source filed them. The rule behind the calls is not given here. Bridge positions count the residues as written; N and C are the ends. Square brackets hold non-standard residues; d marks the D form. Peptide text beside a SMILES is read from it. * marks the point of attachment. NMe2Val = CC(C)[C@@H](C(=O)*)N(C)C; NMeI = CC[C@H](C)[C@H](NC)C(=O)O; NMeT = CN[C@H](C(=O)O)[C@@H](C)O; NMeL = CN[C@@H](CC(C)C)C(=O)O; dHiv = CC(C)[C@@H](O)C(=O)O; NMeA = CN[C@@H](C)C(=O)O; dNMeA = CN[C@H](C)C(=O)O

Key:
A549 = assay: Growth inhibition of human A549 cells incubated for 72 hrs by MTT assay; type: functional; settings: A549, 72 h
Summary of the method: (§1)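 Cells seeded in 96-well plates; after 12 h, fresh medium with a concentration gradient of compound or DMSO vehicle added, then 72 h incubation. MTT added (final 0.5 mg/mL) for 4 h, medium removed, formazan dissolved in DMSO, shaken 2 min, 30 min at 37 °C, absorbance read at 490 nm. Inhibition % = [1 − OD(compound)/OD(control)] × 100; GI50 = 50% reduction versus control; three independent experiments.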

MDA-MB-231 [1] = assay: Growth inhibition of human MDA-MB-231 cells incubated for 72 hrs by MTT assay; type: functional; settings: MDA-MB-231, 72 h; summary of the method: as §1
PANC-1 = assay: Growth inhibition of human PANC1 cells incubated for 72 hrs by MTT assay; type: functional; settings: PANC-1, 72 h; summary of the method: as §1
MDA-MB-231 [2] = assay: Antitumor activity against human MDA-MB-231 cells xenografted in Balb/c nude mouse assessed as reduction in tumor mass at 0.3 mg/kg, sc dosed every 2 days for total of 11 compound injections; type: functional
Summary of the method: (§2)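 Balb/c nude mice given 1 ×10^7 MDA-MB-231 cells subcutaneously in right flank; at tumor size ∼100 mm3 (L × W × 1/2W), peritumoral subcutaneous injection every 2 days, vehicle equal volume 20% DMSO/80% sterile saline. Tumor size and body weight measured before each injection; after 11 injections mice sacrificed and tumors weighed. n = 7 treated, 4 vehicle; one-way ANOVA.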

Mus musculus [3] = assay: Toxicity in Balb/c nude mouse xenografted with human MDA-MB-231 cells assessed as induction of body weight loss at 0.3 mg/kg, sc dosed every 2 days for total of 11 compound injections; type: organism-based; settings: in vivo, 48 h; summary of the method: as §2
Mus musculus [4] = assay: Toxicity in Balb/c nude mouse xenografted with human MDA-MB-231 cells assessed as induction of side effect at 0.3 mg/kg, sc dosed every 2 days for total of 11 compound injections; type: organism-based; settings: in vivo, 48 h; summary of the method: as §2
MDA-MB-231 [5] = assay: Antitumor activity against human MDA-MB-231 cells xenografted in Balb/c nude mouse assessed as reduction in tumor size at 0.3 mg/kg, sc dosed every 2 days for total of 11 compound injections measured on day 9 onwards; type: functional, organism-based; summary of the method: as §2

| Compound | GI50 (A549) | GI50 (MDA-MB-231 [1]) | GI50 (PANC-1) | fold change (FC) (MDA-MB-231 [2]) | Activity (Mus musculus [3]) | Activity (Mus musculus [4]) | Activity (MDA-MB-231 [5]) |
| --- | --- | --- | --- | --- | --- | --- | --- |
| CC[C@H](C)[C@H]1C(=O)N[C@@H](C)C(=O)N(C)[C@@H](CC(C)C)C(=O)N[C@@H](Cc2ccc(OC)cc2)C(=O)N(C)[C@@H](C)C(=O)O[C@H](C)[C@H](N(C)C(=O)[C@H](CC(C)C)N(C)C(=O)[C@H](COC)N(C)C(=O)[C@H](OC(=O)[C@H](C(C)C)N(C)C)C(C)C)C(=O)N(C)[C@@H](COC)C(=O)N1C | 20100 nM | 7520 nM | 12400 nM | – | – | – | – |
| CC[C@H](C)[C@H]1C(=O)N[C@@H](C)C(=O)N(C)[C@@H](CC(C)C)C(=O)N[C@@H](Cc2ccc(OC)cc2)C(=O)N(C)[C@@H](C)C(=O)O[C@H](C)[C@H](N(C)C(=O)[C@H](CC(C)C)N(C)C(=O)[C@H](COC)N(C)C(=O)[C@@H](OC(=O)[C@H](C(C)C)N(C)C)C(C)C)C(=O)N(C)[C@@H](COC)C(=O)N1C | 22800 nM | > 16000 nM | – | – | – | – | – |
| CC[C@H](C)[C@H]1C(=O)N[C@@H](C)C(=O)N(C)[C@@H](CC(C)C)C(=O)N[C@@H](Cc2ccc(OC)cc2)C(=O)N(C)[C@H](C)C(=O)O[C@H](C)[C@H](N(C)C(=O)[C@H](CC(C)C)N(C)C(=O)[C@H](COC)N(C)C(=O)[C@H](OC(=O)[C@H](C(C)C)N(C)C)C(C)C)C(=O)N(C)[C@@H](COC)C(=O)N1C | 5.4 nM | 5 nM | 3.1 nM | – | – | – | – |
| CCCCCCCCCC(=O)N(C)[C@@H](CC(C)C)C(=O)N(C)[C@@H]1C(=O)N(C)[C@@H](C)C(=O)N(C)[C@@H]([C@@H](C)CC)C(=O)N[C@@H](C)C(=O)N(C)[C@@H](CC(C)C)C(=O)N[C@@H](Cc2ccc(OC)cc2)C(=O)N(C)[C@H](C)C(=O)O[C@@H]1C | 733 nM | 470 nM | 828 nM | – | – | – | – |
| CC[C@H](C)[C@H]1C(=O)N[C@@H](C)C(=O)N(C)[C@@H](CC(C)C)C(=O)N[C@@H](Cc2ccc(OC)cc2)C(=O)N(C)[C@H](C)C(=O)O[C@H](C)[C@H](N(C)C(=O)[C@H](CC(C)C)NC)C(=O)N(C)[C@@H](C)C(=O)N1C | – | > 16000 nM | – | – | – | – | – |
| CC[C@H](C)[C@H]1C(=O)N[C@@H](C)C(=O)N(C)[C@@H](CC(C)C)C(=O)N[C@@H](Cc2ccc(OC)cc2)C(=O)N(C)[C@H](C)C(=O)O[C@H](C)[C@H](N(C)C(=O)[C@H](CC(C)C)N(C)C(=O)[C@H](COC)N(C)C(=O)[C@@H](OC(=O)[C@H](C(C)C)N(C)C)C(C)C)C(=O)N(C)[C@@H](COC)C(=O)N1C | 19 nM | 545 nM | – | – | – | – | – |
| CC[C@H](C)[C@H]1C(=O)N[C@@H](C)C(=O)N(C)[C@@H](CC(C)C)C(=O)N[C@@H](Cc2ccc(OC)cc2)C(=O)N(C)[C@H](C)C(=O)O[C@H](C)[C@H](N(C)C(=O)[C@H](CC(C)C)N(C)C(=O)[C@@H](COC)N(C)C(=O)[C@@H](OC(=O)[C@H](C(C)C)N(C)C)C(C)C)C(=O)N(C)[C@@H](COC)C(=O)N1C | 2000 nM | 2660 nM | 1910 nM | – | – | – | – |
| CC[C@H](C)[C@H]1C(=O)N[C@@H](C)C(=O)N(C)[C@@H](CC(C)C)C(=O)N[C@@H](Cc2ccc(OC)cc2)C(=O)N(C)[C@H](C)C(=O)O[C@H](C)[C@H](N(C)C(=O)[C@H](CC(C)C)N(C)C(=O)[C@H](C)N(C)C(=O)[C@H](OC(=O)[C@H](C(C)C)N(C)C)C(C)C)C(=O)N(C)[C@@H](C)C(=O)N1C (NMe2Val-[dHiv][NMeA][NMeL][NMeT][NMeA][NMeI]A[NMeL]Y(Me)[dNMeA]; ester 4-C) | 7.3 nM | 5.1 nM | 7 nM | 2 | Non-Toxic | Non-Toxic | Active |
| CC[C@H](C)[C@H]1C(=O)N[C@@H](C)C(=O)N(C)[C@@H](CC(C)C)C(=O)N[C@@H](Cc2ccc(OC)cc2)C(=O)N(C)[C@H](C)C(=O)O[C@H](C)[C@@H](N(C)C(=O)[C@H](CC(C)C)N(C)C(=O)[C@H](COC)N(C)C(=O)[C@@H](OC(=O)[C@H](C(C)C)N(C)C)C(C)C)C(=O)N(C)[C@@H](COC)C(=O)N1C | – | 10800 nM | – | – | – | – | – |

Further lines, with some results ahead:

| GI50 (A549) | GI50 (MDA-MB-231 [1]) | GI50 (PANC-1) | Compound | fold change (FC) (MDA-MB-231 [2]) | Activity (Mus musculus [3]) | Activity (Mus musculus [4]) | Activity (MDA-MB-231 [5]) |
| --- | --- | --- | --- | --- | --- | --- | --- |
| 222 nM | 183 nM | 277 nM | CC[C@H](C)[C@H]1C(=O)N[C@@H](C)C(=O)N(C)[C@@H](CC(C)C)C(=O)N[C@@H](Cc2ccc(O)cc2)C(=O)N(C)[C@H](C)C(=O)O[C@H](C)[C@H](N(C)C(=O)[C@H](CC(C)C)N(C)C(=O)[C@H](COC)N(C)C(=O)[C@H](OC(=O)[C@H](C(C)C)N(C)C)C(C)C)C(=O)N(C)[C@@H](COC)C(=O)N1C | – | – | – | – |
| – | > 16000 nM | – | CC[C@H](C)[C@H]1C(=O)N[C@@H](C)C(=O)N(C)[C@@H](CC(C)C)C(=O)N[C@@H](Cc2ccc(OC)cc2)C(=O)N(C)[C@H](C)C(=O)O[C@H](C)[C@H](N(C)C(=O)[C@H](CC(C)C)N(C)C(=O)[C@H](C)N(C)C(=O)[C@H](OC(=O)[C@H](C(C)C)N(C)C(=O)CCN)C(C)C)C(=O)N(C)[C@@H](C)C(=O)N1C | – | – | – | – |
| 360 nM | 236 nM | 204 nM | CC[C@H](C)[C@H]1C(=O)N[C@@H](C)C(=O)N(C)[C@@H](CC(C)C)C(=O)N[C@@H](Cc2ccc(OC)cc2)C(=O)N(C)[C@H](C)C(=O)O[C@H](C)[C@H](N(C)C(=O)[C@H](CC(C)C)N(C)C(=O)[C@H](C)N(C)C(=O)[C@H](OC(=O)[C@@H](NC)C(C)C)C(C)C)C(=O)N(C)[C@@H](C)C(=O)N1C | – | – | – | – |
| 511 nM | 415 nM | 723 nM | CC[C@H](C)[C@H]1C(=O)N[C@@H](C)C(=O)N(C)[C@@H](CC(C)C)C(=O)N[C@@H](Cc2ccc(OC)cc2)C(=O)N(C)[C@H](C)C(=O)O[C@H](C)[C@H](N(C)C(=O)[C@H](CC(C)C)N(C)C(=O)[C@H](C)N(C)C(=O)[C@@H](C(C)C)N(C)C(=O)[C@H](C(C)C)N(C)C)C(=O)N(C)[C@@H](C)C(=O)N1C | – | – | – | – |
| 473 nM | 450 nM | 601 nM | CC[C@H](C)[C@H]1C(=O)N[C@@H](C)C(=O)N(C)[C@@H](CC(C)C)C(=O)N[C@@H](Cc2ccc(OC)cc2)C(=O)N(C)[C@H](C)C(=O)O[C@H](C)[C@H](N(C)C(=O)[C@H](CC(C)C)N(C)C(=O)[C@H](COC)N(C)C(=O)[C@H](NC(=O)[C@H](C(C)C)N(C)C)C(C)C)C(=O)N(C)[C@@H](COC)C(=O)N1C | – | – | – | – |
| 194 nM | 20.8 nM | 46.3 nM | CC[C@H](C)[C@H]1C(=O)N[C@@H](C)C(=O)N(C)[C@@H](CC(C)C)C(=O)N[C@@H](Cc2ccc(OC)cc2)C(=O)N(C)[C@H](C)C(=O)O[C@H](C)[C@H](N(C)C(=O)[C@H](CC(C)C)N(C)C(=O)[C@H](CO)N(C)C(=O)[C@H](OC(=O)[C@H](C(C)C)N(C)C)C(C)C)C(=O)N(C)[C@@H](COC(C)(C)C)C(=O)N1C | – | – | – | – |
| – | 2060 nM | 2180 nM | CC[C@H](C)[C@H]1C(=O)N[C@@H](C)C(=O)N(C)[C@@H](CC(C)C)C(=O)N[C@@H](Cc2ccc(OC)cc2)C(=O)N(C)[C@H](C)C(=O)O[C@H](C)[C@H](N(C)C(=O)[C@H](CC(C)C)N(C)C(=O)[C@H](CO)N(C)C(=O)[C@H](OC(=O)[C@H](C(C)C)N(C)C)C(C)C)C(=O)N(C)[C@@H](CO)C(=O)N1C | – | – | – | – |
| 443 nM | 239 nM | 415 nM | CC[C@H](C)[C@H]1C(=O)N[C@@H](C)C(=O)N(C)[C@@H](CC(C)C)C(=O)N[C@@H](Cc2ccc(OC)cc2)C(=O)N(C)[C@H](C)C(=O)O[C@H](C)[C@H](N(C)C(=O)[C@H](CC(C)C)N(C)C(=O)[C@H](C)N(C)C(=O)[C@H](OC(=O)[C@H](C(C)C)N(C)C(=O)CCNC(=O)OC(C)(C)C)C(C)C)C(=O)N(C)[C@@H](C)C(=O)N1C | – | – | – | – |
| 81.7 nM | 61.6 nM | 124 nM | CC[C@H](C)[C@H]1C(=O)N[C@@H](C)C(=O)N(C)[C@@H](CC(C)C)C(=O)N[C@@H](Cc2ccc(OC)cc2)C(=O)N(C)[C@H](C)C(=O)O[C@H](C)[C@H](N(C)C(=O)[C@H](CC(C)C)N(C)C(=O)[C@H](CCCCNC(=O)OC(C)(C)C)N(C)C(=O)[C@H](OC(=O)[C@H](C(C)C)N(C)C)C(C)C)C(=O)N(C)[C@@H](C)C(=O)N1C | – | – | – | – |
| 12.4 nM | 5.3 nM | 32.9 nM | CC[C@H](C)[C@H]1C(=O)N[C@@H](C)C(=O)N(C)[C@@H](CC(C)C)C(=O)N[C@@H](Cc2ccc(OC)cc2)C(=O)N(C)[C@H](C)C(=O)O[C@H](C)[C@H](N(C)C(=O)[C@H](CC(C)C)N(C)C(=O)[C@H](COC(C)(C)C)N(C)C(=O)[C@H](OC(=O)[C@H](C(C)C)N(C)C)C(C)C)C(=O)N(C)[C@@H](C)C(=O)N1C | – | – | – | – |
